Results from ChEMBL document CHEMBL3232847, “Discovery of 6-phenylpyrimido[4,5-b][1,4]oxazines as potent and selective acyl CoA:diacylglycerol acyltransferase 1 (DGAT1) inhibitors with in vivo efficacy in rodents” (J Med Chem, 2014).
pIC50: −log10 of the molar value. The source made the active and inactive calls. No cut-off for these calls is given here.

Legend:
[1] = Oral bioavailability in Sprague-Dawley rat at 2 mg/kg; assay type: ADME, organism-based; conditions: in vivo
[2] = Oral bioavailability in beagle dog at 5 mg/kg; assay type: ADME, organism-based, Canis lupus familiaris; conditions: in vivo
[3] = Volume of distribution at steady state in rhesus monkey at 0.2 mg/kg, iv; assay type: ADME, organism-based, Macaca mulatta; set-up: dose 0.2 mg/kg, route intravenous; conditions: in vivo, read-out: Vdss
[4] = molecular target: Voltage-gated inwardly rectifying potassium channel KCNH2 (Homo sapiens, UniProt Q12809); assay: Inhibition of human ERG by patch clamp assay
Voltage-gated inwardly rectifying potassium channel KCNH2, sequence (Q12809 whole entry): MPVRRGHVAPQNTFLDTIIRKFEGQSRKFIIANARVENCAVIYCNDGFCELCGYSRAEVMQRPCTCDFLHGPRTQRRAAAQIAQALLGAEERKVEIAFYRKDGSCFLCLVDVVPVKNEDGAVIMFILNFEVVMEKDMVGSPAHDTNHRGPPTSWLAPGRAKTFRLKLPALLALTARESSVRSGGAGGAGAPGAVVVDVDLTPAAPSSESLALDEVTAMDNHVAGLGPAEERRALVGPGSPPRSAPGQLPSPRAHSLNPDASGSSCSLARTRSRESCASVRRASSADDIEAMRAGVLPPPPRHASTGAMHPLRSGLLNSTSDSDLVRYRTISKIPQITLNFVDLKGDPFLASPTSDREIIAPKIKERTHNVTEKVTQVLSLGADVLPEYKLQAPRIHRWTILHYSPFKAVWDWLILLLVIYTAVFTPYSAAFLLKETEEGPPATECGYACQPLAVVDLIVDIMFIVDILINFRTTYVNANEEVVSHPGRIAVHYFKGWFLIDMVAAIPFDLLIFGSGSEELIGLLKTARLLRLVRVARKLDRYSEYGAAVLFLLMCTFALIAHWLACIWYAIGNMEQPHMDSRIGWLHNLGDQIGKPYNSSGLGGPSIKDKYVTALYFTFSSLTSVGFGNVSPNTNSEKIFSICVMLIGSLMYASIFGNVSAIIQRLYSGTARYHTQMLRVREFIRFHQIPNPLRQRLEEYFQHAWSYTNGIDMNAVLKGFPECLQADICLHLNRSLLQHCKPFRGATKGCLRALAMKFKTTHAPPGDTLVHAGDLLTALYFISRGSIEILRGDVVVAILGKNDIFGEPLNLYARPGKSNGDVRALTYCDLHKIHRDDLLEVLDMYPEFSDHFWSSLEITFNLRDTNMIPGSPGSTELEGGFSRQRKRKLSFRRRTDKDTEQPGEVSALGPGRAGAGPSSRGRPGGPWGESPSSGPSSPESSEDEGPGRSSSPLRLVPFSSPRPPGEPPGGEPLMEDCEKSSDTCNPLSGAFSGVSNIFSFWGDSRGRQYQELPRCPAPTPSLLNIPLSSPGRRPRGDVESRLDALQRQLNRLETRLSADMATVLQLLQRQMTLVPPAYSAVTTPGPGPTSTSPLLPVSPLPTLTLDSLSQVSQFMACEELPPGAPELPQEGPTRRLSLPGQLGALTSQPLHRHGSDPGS

[5] = AUC in cynomolgus monkey at 100 mg/kg, po administered as single dose relative to control; assay type: ADME, organism-based, Macaca fascicularis; set-up: dose 100 mg/kg, route oral; conditions: plasma
Method in brief: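 Cynomolgus monkeys received a single oral dose of 100 mg/kg. Plasma AUC was recorded alongside plasma liver enzymes ALT and AST.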

Rattus norvegicus [6] = species on record: Rattus norvegicus; assay: Inhibition of rat small intestine microsomal MGAT up to 10 uM by TLC technique in presence of monoacylglycerol and [14C] palmitoyl CoA; assay type: microsomes
[7] = Clearance in Sprague-Dawley rat at 0.7 mg/kg, iv; assay type: ADME, organism-based; set-up: dose 0.7 mg/kg, route intravenous; conditions: in vivo
[8] = Inhibition of rat small intestine microsomal MGAT by TLC technique in presence of monoacylglycerol and [14C] palmitoyl CoA; assay type: microsomes
[9] = Inhibition of mouse liver microsomal GPAT by TLC technique in presence of glycerol-3-phosphate and [14C] palmitoyl CoA
Mus musculus = assay: Reduction in plasma triglyceride level in C57BL/6J mouse at 0.1 mg/kg, po treated 30 mins prior to olive oil administration measured 3 hrs post olive oil administration relative to vehicle-treated control; assay type: functional; set-up: scale not given: the % may be the effect or the level left
Method in brief: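 Animals received vehicle or compound by oral gavage, then olive oil (5 mL/kg) by oral gavage 30 min later. Plasma triglycerides were measured before dosing and 3 h after the oil. The read-out was the change in TG from pre-dose, compared with vehicle-treated animals.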

[10] = molecular target: T1, Sterol O-acyltransferase 2 (Homo sapiens, UniProt O75908); assay: Inhibition of human full-length flag-tagged ACAT2 expressed in baculovirus infected insect cells using [14C]palmitoyl CoA as substrate after 10 mins by scintillation counting
T1 sequence (O75908 whole entry): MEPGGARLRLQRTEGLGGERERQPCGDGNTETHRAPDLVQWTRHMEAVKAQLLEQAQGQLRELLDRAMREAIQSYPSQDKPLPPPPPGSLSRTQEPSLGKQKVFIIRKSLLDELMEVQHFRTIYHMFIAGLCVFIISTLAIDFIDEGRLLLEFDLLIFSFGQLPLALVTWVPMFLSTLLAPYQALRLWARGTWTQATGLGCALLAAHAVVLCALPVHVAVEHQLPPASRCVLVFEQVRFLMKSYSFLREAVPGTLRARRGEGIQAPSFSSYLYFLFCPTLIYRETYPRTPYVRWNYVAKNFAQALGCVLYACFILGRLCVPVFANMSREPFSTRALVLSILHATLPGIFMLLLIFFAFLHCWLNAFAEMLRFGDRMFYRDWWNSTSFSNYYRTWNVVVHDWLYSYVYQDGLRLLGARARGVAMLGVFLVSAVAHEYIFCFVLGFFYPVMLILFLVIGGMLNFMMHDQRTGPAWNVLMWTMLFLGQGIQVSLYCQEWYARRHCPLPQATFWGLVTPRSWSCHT

[11] = Volume of distribution at steady state in Sprague-Dawley rat at 0.7 mg/kg, iv; assay type: ADME, organism-based; set-up: dose 0.7 mg/kg, route intravenous; conditions: in vivo, read-out: Vdss
[12] = Half life in cynomolgus monkey at 0.5 mg/kg, iv; assay type: ADME, organism-based, Macaca fascicularis; set-up: dose 0.5 mg/kg, route intravenous; conditions: in vivo
[13] = AUC in cynomolgus monkey at 5 mg/kg, po; assay type: ADME, organism-based, Macaca fascicularis; set-up: dose 5 mg/kg, route oral; conditions: plasma
[14] = Oral bioavailability in cynomolgus monkey at 5 mg/kg; assay type: ADME, organism-based, Macaca fascicularis; conditions: in vivo
Rattus norvegicus [15] = assay: Toxicity in Sprague-Dawley rat assessed as sebaceous gland atrophy at 30 to 100 mg/kg, po qd by 14-day multiple-dose toxicity study; assay type: organism-based; set-up: dose 30-100 mg/kg, route oral; conditions: in vivo
Method in brief: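 Sprague−Dawley rats were dosed po once daily for 14 days. Clinical and histopathological findings were assessed, and plasma AUC was recorded for each dose.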

Cynomolgus monkey [16] = assay: Toxicity in cynomolgus monkey assessed as elevation of ALT level at 10 to 30 mg/kg/day, po qd by 21-day multiple-dose toxicity study relative to control; assay type: organism-based, Macaca fascicularis; set-up: route oral; conditions: in vivo
Method in brief: (§1)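 Cynomolgus monkeys were dosed po once daily at 10 and 30 mg/kg for 21 days. ALT and AST levels, QTc intervals, and clinical and histopathological findings were assessed, and plasma AUC was recorded for each dose.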

Cynomolgus monkey [17] = assay: Toxicity in cynomolgus monkey assessed as elevation of change in clinical parameters at 10 to 30 mg/kg/day, po qd by 21-day multiple-dose toxicity study relative to control; assay type: organism-based, Macaca fascicularis; set-up: route oral; conditions: in vivo; method in brief: as §1
[18] = AUC in cynomolgus monkey at 10 mg/kg/day, po qd; assay type: ADME, organism-based, Macaca fascicularis; set-up: route oral; conditions: plasma
Method in brief: (§2)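 Cynomolgus monkeys dosed orally once daily at 10 or 30 mg/kg for 21 days in a multiple-dose toxicity study. Plasma AUC was reported, with ALT/AST levels, QTc intervals and clinical and histopathological findings monitored.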

[19] = AUC in cynomolgus monkey at 30 mg/kg/day, po qd; assay type: ADME, organism-based, Macaca fascicularis; set-up: route oral; conditions: plasma; method in brief: as §2

bioavailability [1] | bioavailability [2] | Vd [3] | AUC [5] | clearance [7] | pIC50 [8] | pIC50 [9] | pIC50 [10] | Vd [11] | half-life [12] | AUC [13] | bioavailability [14] | AUC [18] | AUC [19] | Structure (SMILES) | pIC50 [4] | inhibition (Rattus norvegicus [6]) | Activity (Mus musculus) | Activity (Rattus norvegicus [15]) | Activity (Cynomolgus monkey [16]) | Activity (Cynomolgus monkey [17])
30% | 64% | 0.46 L/kg | 1420 µM·h |  |  |  |  |  |  |  |  |  |  | CC1(C)Oc2ncnc(N)c2N=C1c1ccc([C@H]2CC[C@H](CC(=O)O)CC2)cc1 | < 5.00 | inactive |  |  |  | 
 |  |  |  | 3.5 mL/min/kg | < 5.00 | < 5.00 | < 5.00 | 1.1 L/kg | 15.4 h | 252 µg·h/mL | 99% | 607 µM·h | 2560 µM·h | CC1(C)Oc2nc(C(F)(F)F)nc(N)c2N=C1c1ccc2c(c1)CC[C@]21CC[C@@H](CC(=O)O)CC1 |  |  | 99.7% | Toxic | Non-toxic | Non-toxic
